Results taken from ChEMBL document CHEMBL2040850, “Indole based cyclooxygenase inhibitors: synthesis, biological evaluation, docking and NMR screening” (Eur J Med Chem, 2012).
Active and inactive are the calls of the source. The calls are words filed in the database; no cut-off is given here.

Experiments:
[1] = target: Prostaglandin G/H synthase 1 (Ovis aries) (UniProt P05979); assay: Inhibition of ovine COX1 assessed as PGE2 formation at 50 uM by enzyme immunoassay
[2] = target: T1, Prostaglandin G/H synthase 2 (Homo sapiens) (UniProt P35354); assay: Inhibition of recombinant human COX2 assessed as PGF2alpha formation at 50 uM by enzyme immunoassay
T1 sequence (whole entry): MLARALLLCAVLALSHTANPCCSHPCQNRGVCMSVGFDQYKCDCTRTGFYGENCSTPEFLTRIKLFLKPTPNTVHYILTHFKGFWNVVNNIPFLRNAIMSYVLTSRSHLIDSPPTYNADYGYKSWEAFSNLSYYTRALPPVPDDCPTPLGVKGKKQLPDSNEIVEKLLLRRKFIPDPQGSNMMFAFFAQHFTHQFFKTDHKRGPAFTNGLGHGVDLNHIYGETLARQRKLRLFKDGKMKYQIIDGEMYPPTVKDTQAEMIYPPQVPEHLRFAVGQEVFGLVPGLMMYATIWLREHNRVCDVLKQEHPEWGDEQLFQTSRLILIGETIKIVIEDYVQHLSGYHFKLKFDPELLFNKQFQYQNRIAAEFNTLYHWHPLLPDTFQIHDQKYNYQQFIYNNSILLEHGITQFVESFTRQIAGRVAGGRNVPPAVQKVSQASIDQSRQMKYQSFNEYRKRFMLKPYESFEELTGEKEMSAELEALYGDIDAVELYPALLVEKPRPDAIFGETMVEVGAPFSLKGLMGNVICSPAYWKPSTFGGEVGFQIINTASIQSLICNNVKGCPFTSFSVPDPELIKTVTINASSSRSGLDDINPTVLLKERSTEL

[3] = target: Prostaglandin G/H synthase 2 (Homo sapiens) (UniProt P35354); assay: Inhibition of recombinant human COX2 assessed as PGE2 formation at 100 uM by enzyme immunoassay
[4] = target: Prostaglandin G/H synthase 2 (Homo sapiens) (UniProt P35354); assay: Inhibition of human COX2 assessed as PGE2 formation at 100 uM by enzyme immunoassay
[5] = target: T2, Prostaglandin G/H synthase 1 (Ovis aries) (UniProt P05979); assay: Reversible binding affinity to ram seminal vesicle COX1 at 300 uM by STD-NMR spectroscopy
T2 sequence (whole entry): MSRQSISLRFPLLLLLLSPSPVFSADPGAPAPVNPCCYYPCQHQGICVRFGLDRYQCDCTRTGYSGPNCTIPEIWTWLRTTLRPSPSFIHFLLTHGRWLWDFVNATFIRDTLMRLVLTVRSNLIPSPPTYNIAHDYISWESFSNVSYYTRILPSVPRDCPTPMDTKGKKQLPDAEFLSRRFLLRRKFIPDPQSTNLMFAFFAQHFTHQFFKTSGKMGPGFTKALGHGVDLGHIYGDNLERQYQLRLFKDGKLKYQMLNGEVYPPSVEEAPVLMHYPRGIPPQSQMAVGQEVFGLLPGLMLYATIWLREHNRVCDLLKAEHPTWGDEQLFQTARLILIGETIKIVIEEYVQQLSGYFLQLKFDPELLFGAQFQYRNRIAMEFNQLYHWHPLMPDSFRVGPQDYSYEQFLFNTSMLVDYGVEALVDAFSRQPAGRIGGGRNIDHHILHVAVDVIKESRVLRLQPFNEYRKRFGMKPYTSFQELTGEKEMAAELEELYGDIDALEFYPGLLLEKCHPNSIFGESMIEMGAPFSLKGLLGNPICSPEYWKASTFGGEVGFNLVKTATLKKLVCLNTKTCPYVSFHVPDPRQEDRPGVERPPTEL
Outline: (§1)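 STD-NMR of ligand binding to COX-1 (ram seminal vesicle) or COX-2 (sheep placenta) in 80 mM Tris–HCl pH 8.0 with 0.1% Tween 20 and 300 µM DDC. Final mixture was about 3 µM enzyme and 300 µM ligand, added from a 2 mM DMSO-d6 stock. Protein irradiated at -300 Hz with 51 shaped 90° pulses (2.5 s total saturation), 20 ms spin-lock filter, 1024 transients.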

[6] = target: T3, Prostaglandin G/H synthase 2 (Ovis aries) (UniProt P79208); assay: Reversible binding affinity to sheep placenta COX2 at 300 uM by STD-NMR spectroscopy
T3 sequence (whole entry): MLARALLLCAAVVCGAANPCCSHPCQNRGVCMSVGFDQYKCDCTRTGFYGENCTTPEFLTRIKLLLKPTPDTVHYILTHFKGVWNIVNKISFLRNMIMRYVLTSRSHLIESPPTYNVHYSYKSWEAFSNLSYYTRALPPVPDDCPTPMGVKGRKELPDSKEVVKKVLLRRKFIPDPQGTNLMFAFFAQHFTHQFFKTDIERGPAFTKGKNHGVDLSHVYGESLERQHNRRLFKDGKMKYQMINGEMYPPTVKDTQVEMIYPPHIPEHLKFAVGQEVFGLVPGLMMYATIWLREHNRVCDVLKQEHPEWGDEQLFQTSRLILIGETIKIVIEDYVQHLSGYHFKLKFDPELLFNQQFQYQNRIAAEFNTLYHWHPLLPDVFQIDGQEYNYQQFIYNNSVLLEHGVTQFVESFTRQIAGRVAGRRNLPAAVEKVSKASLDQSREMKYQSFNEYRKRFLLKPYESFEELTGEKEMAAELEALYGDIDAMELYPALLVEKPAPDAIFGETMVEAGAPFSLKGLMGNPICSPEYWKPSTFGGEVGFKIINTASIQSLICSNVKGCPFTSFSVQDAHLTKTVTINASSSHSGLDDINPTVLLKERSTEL
Outline: as §1

[7] = target: T2, Prostaglandin G/H synthase 1 (Ovis aries); settings: 1 uM

| SMILES | inhibition [1] | inhibition [2] | inhibition [4] | further results |
| --- | --- | --- | --- | --- |
| CS(=O)(=O)c1ccc2c(c1)c(Cc1ccc(F)cc1)cn2C=CCC(F)(F)F (mixture of isomers) | 8% | 12% | 18% | – |
| CS(=O)(=O)c1ccc2c(c1)c(Cc1ccc(Cl)cc1)cn2CC(O)CC(F)(F)F (stereo not given) | 8% | 20% | 34% | – |
| CS(=O)(=O)c1ccc2c(c1)c(Cc1ccc(F)cc1)cn2CC(O)CC(F)(F)F (stereo not given) | 14% | – | 9% | – |
| NS(=O)(=O)c1ccc2[nH]cc(Cc3ccc(F)cc3)c2c1 | 40% | 32% | 20% | Activity [5]: Active |
| CS(=O)(=O)c1ccc2[nH]cc(Cc3ccc(Cl)cc3)c2c1 | – | – | 24% | – |
| CS(=O)(=O)c1ccc2c(c1)c(Cc1ccc(Br)cc1)cn2CC(O)CC(F)(F)F (stereo not given) | 12% | 23% | 15% | – |
| NS(=O)(=O)c1ccc2[nH]cc(Cc3ccc(Cl)cc3)c2c1 | 21% | 32% | 31% | – |
| CS(=O)(=O)c1ccc2[nH]cc(Cc3ccc(Br)cc3)c2c1 | – | – | 26% | – |
| CS(=O)(=O)c1ccc2c(c1)c(Cc1ccc(Br)cc1)cn2C=CCC(F)(F)F (mixture of isomers) | 20% | 21% | 19% | – |
| CS(=O)(=O)c1ccc2c(c1)c(Cc1ccc(Cl)cc1)cn2C=CCC(F)(F)F (mixture of isomers) | 11% | – | 23% | – |
| CS(=O)(=O)c1ccc2[nH]c(Cc3ccc(Br)cc3)c(Cc3ccc(Br)cc3)c2c1 | – | – | – | inhibition [3]: inactive |
| CS(=O)(=O)c1ccc2[nH]c(Cc3ccc(F)cc3)c(Cc3ccc(F)cc3)c2c1 | – | – | – | inhibition [3]: inactive |
| COc1ccc2c(c1)c(CC(=O)O)c(C)n2C(=O)c1ccc(Cl)cc1 | – | – | – | inhibition [7]: 46% |

Continued, in another order:

| inhibition [1] | inhibition [2] | inhibition [4] | SMILES | further results |
| --- | --- | --- | --- | --- |
| 19% | 23% | – | NS(=O)(=O)c1ccc2[nH]cc(Cc3ccc(Br)cc3)c2c1 | – |
| 25% | 24% | – | CS(=O)(=O)c1ccc2[nH]c(Cc3ccc(Cl)cc3)c(Cc3ccc(Cl)cc3)c2c1 | inhibition [3]: inactive |
| 35% | – | – | NS(=O)(=O)c1ccc2[nH]c(Cc3ccc(Br)cc3)c(Cc3ccc(Br)cc3)c2c1 | – |
| 18% | – | – | NS(=O)(=O)c1ccc2[nH]c(Cc3ccc(F)cc3)c(Cc3ccc(F)cc3)c2c1 | Activity [6]: Active |
| 41% | – | – | NS(=O)(=O)c1ccc2[nH]c(Cc3ccc(Cl)cc3)c(Cc3ccc(Cl)cc3)c2c1 | – |
| 11% | 22% | 27% | NS(=O)(=O)c1ccc(Cc2c[nH]c3ccc(Br)cc23)cc1 | – |
